OX1R antag-1 – antagonists of human orexin 1 receptor (OX1R). OX1R-expressing cells, FRET antagonist read-out. inhibition, % at 6.6 µM. 330,000 tested, 1.8% active. AID 485270, 2010; in the data active = inhibition mostly above about 38%, no sharp cut-off; inactive = mostly below about 40%
Target sequence (O43613 whole entry, looked up): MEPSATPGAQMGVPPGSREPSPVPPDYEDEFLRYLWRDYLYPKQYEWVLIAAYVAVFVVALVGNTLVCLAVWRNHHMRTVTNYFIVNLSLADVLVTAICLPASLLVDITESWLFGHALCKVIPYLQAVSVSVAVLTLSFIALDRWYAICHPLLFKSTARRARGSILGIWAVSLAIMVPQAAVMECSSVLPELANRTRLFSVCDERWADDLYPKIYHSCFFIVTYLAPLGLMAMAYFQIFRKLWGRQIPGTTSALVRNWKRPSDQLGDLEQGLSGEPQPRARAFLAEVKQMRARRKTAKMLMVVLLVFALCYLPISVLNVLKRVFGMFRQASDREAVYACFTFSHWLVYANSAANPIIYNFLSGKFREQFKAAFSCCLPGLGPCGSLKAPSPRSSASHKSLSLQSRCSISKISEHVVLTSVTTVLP
CHO parental Ca – ATP-evoked calcium signal inhibitors, parental CHO, primary screen, counter-screen for OX1R antagonist project, cell-based, fluorescence, Fluo-8 calcium dye; parental CHO-K1, ATP-induced calcium, Fluo-8 fluorescence; 330,000 tested, 0.63% active; AID 463079, 2010; inhibition, % at 5.6 µM;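 active = inhibition above that plate's mean sample inhibition plus 3 SD, cut at about 26% in these data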
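Material: Parental CHO cells | Reagent: ATP | Compound dosing: Single nominal dose of 5.6 µM per compound | Detection: Intracellular calcium via Fluo-8 no-wash fluorescent dye | Read-out: % inhibition of ATP-induced calcium mobilization | Benchmarks: Low control ATP plus DMSO, high control DMSO only | Replicates: Singlicate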
TRPML3 agonist – human TRPML3 channel agonists, primary screen, cell-based, HEK293 TRPML3-YFP, Fluo-8 calcium fluorescence, 3 µM; Mucolipin-3 (Homo sapiens), Q8TDD5; 100% = the carbachol control signal; activation, % at 3 µM; 220,000 tested, 0.29% active; AID 1448, 2008;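 active = activation above its plate's cutoff, the mean activation of the plate's test wells plus 3 SD, cut at about 12% in these data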
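Material: HEK293 cells stably carrying human TRPML3-YFP; compound dosing: single dose, 3 µM final nominal compound, 0.3% DMSO final; incubation: 1-h 37 °C dye load, 5-s basal, 120-s post-compound reads; technique: Fluo-8 intracellular calcium fluorescence, excitation 470-495 nm, emission 515-575 nm; read-out basis: percent activation from peak-to-basal fluorescence ratio, scaled between DMSO and carbachol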
GPR7 antag – GPR7 receptor antagonists, primary screen, cell-based, fluorescence, single concentration; GPR7-expressing cells, fluorescence antagonist assay; 290,000 tested, 1.1% active; inhibition, % at 4.4 µM; Neuropeptides B/W receptor type 1 (Homo sapiens), P48145; in the data active = inhibition above about 16%, passing the limit was not always enough;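 note: cells stimulated with the agonist NPW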
Target sequence (P48145 whole entry, looked up): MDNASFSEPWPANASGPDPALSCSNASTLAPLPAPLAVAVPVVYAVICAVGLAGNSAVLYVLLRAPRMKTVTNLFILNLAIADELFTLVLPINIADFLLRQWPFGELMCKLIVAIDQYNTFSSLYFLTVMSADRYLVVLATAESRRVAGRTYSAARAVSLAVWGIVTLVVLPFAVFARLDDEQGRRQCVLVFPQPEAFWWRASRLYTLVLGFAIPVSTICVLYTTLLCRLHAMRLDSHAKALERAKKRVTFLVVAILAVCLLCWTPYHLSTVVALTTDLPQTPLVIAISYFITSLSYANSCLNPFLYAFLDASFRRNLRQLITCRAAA
TRPN1 ag – zebrafish TRPN1 channel agonists, primary screen, cell-based, HEK293, calcium fluorescence | transient receptor potential cation channel N1 (TRPN1/NompC), Danio rerio | HEK293 zebrafish TRPN1-YFP, Fluo-8 calcium fluorescence; 100% = response to 87 µM carbachol | activation, % at 3 µM | 220,000 tested, 0.18% active;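 active = activation above its plate's cutoff, the mean activation of test wells on that plate plus 3 SD, cut at about 19% in these data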
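System: zebrafish TRPN1-YFP in HEK293 cells / Dosing: 3 µM single point / Timing: dye loading 1 h at 37 °C, then 30 min room temperature / Signal: Fluo-8 calcium fluorescence, excitation 470-495 nm, emission 515-575 nm / Read-out basis: percent activation from peak over basal fluorescence ratio, control-normalized / Control set: high carbachol 87 µM, low DMSO alone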
OX1R antag-2 – OX1R (HCRTR1) antagonists, primary screen, fluorescence, CHO/OX1R cells, Fluo-8 calcium, orexin A; Fluo-8 calcium fluorescence; inhibition, % at 5 µM; 330,000 tested, 0.43% active; AID 434989, 2010;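 active = inhibition above its plate's threshold, mean inhibition of all tested compounds on the plate plus 3 SD, cut at about 37% in these data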
Large screens that a line does not name were inactive. Compounds with a hit are over-represented: about 3.2% of the library has one in this group of screens.

COc1ccc(CC(=O)Nc2ccncc2Cl)cc1	CHO parental Ca 35 (no result: TRPML3 agonist, TRPN1 ag)
COc1ccc(/C=N/n2cnc3c([nH]c4ccccc43)c2=O)cc1COc1ccccn1	none
CCCCC1=NN(C(=O)c2cccnc2)C(O)(C(F)(F)F)C1 (centres undefined)	none
NC(=O)c1ccc(SCC(=O)OCC(=O)NC2CCCCCCC2)c([N+](=O)[O-])c1	OX1R antag-1 30 (no result: TRPML3 agonist, GPR7 antag, TRPN1 ag)
COc1ccc(-c2cn3cccc(C)c3n2)cc1Br	OX1R antag-1 74
Cc1cccc(OCC(=O)NC(C)C(=O)N/N=C/c2c(OCc3ccccc3)ccc3ccccc23)c1 (centres undefined)	OX1R antag-1 43
CCc1cccc(C)c1NC(=O)Cc1ccsc1	none (no result: TRPML3 agonist, TRPN1 ag)
CCC(C)(C)c1ccc(OCCCC[n+]2cccc(C)c2C)c(C(C)(C)CC)c1	CHO parental Ca 40.4, GPR7 antag 21.6, OX1R antag-2 52.3
Cc1ccc2c(CSc3nnnn3C)cc(=O)oc2c1	OX1R antag-1 62
CCC1(CC)Cc2ccccc2-c2nc(NCCO)[nH]c(=O)c21	none
CC12CS(=O)(=O)CC1SC(=S)N2Cc1ccccc1 (centres undefined)	none
O=C(Nc1ccccc1F)c1ccc(CNS(=O)(=O)c2cccc(C(F)(F)F)c2)cc1	CHO parental Ca 69
Cc1ccc(C(=O)Nc2cccc(C(=O)NC3CCCC3)c2)cc1	none (no result: TRPML3 agonist, TRPN1 ag)
O=C1/C(=C\c2ccc(O)cc2)SC(=S)N1c1cccnc1	CHO parental Ca 58
CCc1cccc(CC)c1NC(=O)Cn1c(-c2ccccc2Cl)nc2ccccc21	GPR7 antag 18
COc1ccc(CCC(=O)Nc2nc(C)c(C(=O)N(C)C)s2)cc1	none (no result: TRPML3 agonist, TRPN1 ag)
Cn1c(=O)c(NCCc2ccccc2)c2c3c(cccc31)C(=O)c1ccccc1-2	CHO parental Ca 100, TRPML3 agonist 83, GPR7 antag 64, TRPN1 ag 126, OX1R antag-2 108
O=C(Nc1cccc([N+](=O)[O-])c1)Nc1cccc([N+](=O)[O-])c1	CHO parental Ca 34
CCN1CCN(c2oc(COc3ccc(-c4ccccc4)cc3)nc2C#N)CC1	none
N#CCC(=O)Nc1ccc(C(=O)OCC(=O)c2c[nH]c3ccccc23)cc1	OX1R antag-1 39 (no result: TRPML3 agonist, GPR7 antag, TRPN1 ag)
COc1ccc(S(N)(=O)=O)cc1C(=O)OCC(=O)Nc1sccc1C#N	none (no result: TRPML3 agonist, GPR7 antag, TRPN1 ag)
COc1ccccc1C(=O)NC(=S)/C=C1/N(C)c2ccccc2C1(C)C	CHO parental Ca 49, OX1R antag-2 48
Fc1ccc2[nH]c3c(N4CCN(c5ccccc5)CC4)ncnc3c2c1	OX1R antag-1 118, CHO parental Ca 59, OX1R antag-2 68
Cc1cc(/C=C2\SC(=S)NC2=O)cc(C)c1O	OX1R antag-1 46
Nc1ccccc1O	OX1R antag-1 32 (no result: TRPML3 agonist, GPR7 antag, TRPN1 ag)
COc1ccc(CC(NC(C)=O)C(=O)NC2CCN(c3c(Cc4ccccc4)c(C)nc4ncnn34)CC2)c(OC)c1 (centres undefined)	none
CCOC(=O)c1sc(/S(C)=N\S(=O)(=O)c2cccc(Cl)c2)c2c1CCC=C2 (centres undefined)	none
CCNC(=S)Nc1cccc([N+](=O)[O-])c1	none
CC1(C)CSC(=NCCc2ccccc2)N1C(=O)c1ccc(C#N)cc1	GPR7 antag 20.1
O=C(COC(=O)c1ccc([N+](=O)[O-])s1)NCCc1ccccc1	OX1R antag-1 27.2 (no result: TRPML3 agonist, GPR7 antag, TRPN1 ag)
COc1ccc(CCNS(=O)(=O)c2ccc(Cl)cc2)cc1OC	none (no result: TRPML3 agonist, TRPN1 ag)
COc1ccc(C(=O)n2cnc3ccccc32)cc1[N+](=O)[O-]	none (no result: TRPML3 agonist, TRPN1 ag)
CCN(CC)S(=O)(=O)c1cccc(NC(=O)CNc2cccc(S(=O)(=O)N3CCCC3)c2)c1	CHO parental Ca 57 (no result: TRPML3 agonist, TRPN1 ag)
O=C(c1cc(-c2ccccc2)nc2ccccc12)N1N=C(C(F)F)CC1(O)C(F)F (centres undefined)	none
O=C(CCCSc1ccccc1)Nc1ccc(Cl)c(S(=O)(=O)N2CCOCC2)c1	OX1R antag-1 32 (no result: TRPML3 agonist, GPR7 antag, TRPN1 ag)
COc1ccccc1NS(=O)(=O)c1ccc(C(=O)N2CCCCCCC2)cc1	OX1R antag-1 26.1 (no result: TRPML3 agonist, GPR7 antag, TRPN1 ag)
COc1ccc(-n2c(CNC(=O)COc3ccc(Cl)cc3Cl)n[nH]c2=S)cc1	none
O=C(NCCN1C(=O)S/C(=C\c2ccccc2F)C1=O)C1=COCCO1	none (no result: TRPML3 agonist, GPR7 antag, TRPN1 ag)
O=C(OCC(=O)c1ccc[nH]1)c1ccc([N+](=O)[O-])cc1	none (no result: TRPML3 agonist, GPR7 antag, TRPN1 ag)
N#CCc1ccc(NC(=O)c2cc(S(=O)(=O)N3CCOCC3)ccc2Cl)cc1	none (no result: TRPML3 agonist, TRPN1 ag)
CN1C2CCC1/C(=C\c1ccc(F)cc1)C(=O)/C2=C/c1ccc(F)cc1	none
O=C(Cc1coc2ccc3ccccc3c12)NC1CCCc2ccccc21 (centres undefined)	OX1R antag-1 66
COc1ccc(/C(C)=N/OCC(=O)N2CC3(C)CC2CC(C)(C)C3)cc1 (centres undefined)	none
COc1ccc(N2CCN(c3ncnc4c3[nH]c3ccccc34)CC2)cc1	OX1R antag-1 89, CHO parental Ca 75, OX1R antag-2 71
O=C(Nc1cccn(Cc2c(Cl)cccc2Cl)c1=O)c1c(Cl)cccc1Cl	OX1R antag-1 56
CC(=O)N1CCN(c2ccccc2NC(=O)c2ccco2)CC1	none (no result: TRPML3 agonist, TRPN1 ag)
CC(C)c1ccc(N2C(=O)/C(=C/N(C)C)SC2=S)cc1	OX1R antag-2 52
O=C1NC(=Nc2ccc(O)cc2)S/C1=C/c1ccco1	none
CCC(C)Sc1cccc(-c2nc3ccc(Cl)cn3c2NCc2ccccc2)c1 (centres undefined)	none (no result: TRPML3 agonist, GPR7 antag, TRPN1 ag)
COc1cc(NC(=O)c2ccc(Cl)cc2)c2ncccc2c1	none (no result: OX1R antag-1, CHO parental Ca, TRPML3 agonist, TRPN1 ag, OX1R antag-2)
O=C(N/N=C/c1ccco1)c1ccc2nc[nH]c2c1	none
COc1ccc2nc(CC(C)(C)CC(=O)O)c[n+]([O-])c2c1	OX1R antag-1 69
COc1ccc2[nH]c3c(N4CCc5ccccc5C4)ncnc3c2c1	none
Cc1ccc(C(=O)NCCn2cc(SCC(=O)Nc3nnc(C)s3)c3ccccc32)cc1	GPR7 antag 19
O=C(ONC1=NCCCCC1)c1ccc([N+](=O)[O-])cc1	OX1R antag-1 50
CC(C)(C)c1cc[n+](-c2[nH]c(=O)sc2/C=N/N=C(\[O-])c2cccnc2)cc1	OX1R antag-1 58 (no result: TRPML3 agonist, TRPN1 ag)
O=C(CN1C(=O)S/C(=C/c2ccncc2)C1=O)Nc1ccccc1	OX1R antag-1 64 (no result: TRPML3 agonist, TRPN1 ag)
COc1ccc(C[C@H]2CN3C(=NC[C@@H]3C(C)C)N2CCNC(=O)CCC2CCCCC2)cc1	none
Cc1ccsc1-c1nc(CSCC(=O)NCc2ccc3c(c2)OCO3)c(C)o1	OX1R antag-1 39.7
COc1ccc(C(=O)Nc2ccc(Cl)c(S(=O)(=O)N3CCOCC3)c2)cc1	OX1R antag-2 43 (no result: TRPML3 agonist, GPR7 antag, TRPN1 ag)
